# Measurements as given in ChEMBL document CHEMBL5376022, “Design, synthesis and biological evaluation of novel pyrimidine derivatives as bone anabolic agents promoting osteogenesis via the BMP2/SMAD1 signaling pathway” (RSC Med Chem, 2024).
# The source made the active and inactive calls. The calls are words filed in the database; no cut-off is given here.
# What was measured:
# Calvarial osteoblast [1] = experiment: Cytotoxicity in BALB/c mouse calvarial osteoblast cells at 0.001 to 1000 nM incubated for 48 hrs by MTT assay; format: toxicity, cell-based, Calvaria; details: 1 µM, dose 0.001-1000 nM
# Outline: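 Primary calvarial osteoblasts from 1–2 day old BALB/c pups (collagenase/dispase digests, α-MEM with 10% FBS) seeded at 2 × 10³ per well. MTT added for 4 h at 37 °C, formazan dissolved in DMSO, absorbance read at 570 nm.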
# Calvarial osteoblast [2] = experiment: Induction of cell proliferation of BALB/c mouse calvarial osteoblast cells at 0.1 nM incubated for 48 hrs by MTT assay relative to control; format: functional, Calvaria
# Outline: (§1)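 Primary calvarial osteoblasts from 1–2-day-old neonatal BALB/c pups, released by dispase/collagenase digestion and grown in α-MEM with 10% FBS. Seeded at 2 × 10³ cells per well, treated after 24 h for 48 h in α-MEM with 5% FBS, 10 mM β-glycerophosphate and 50 μg mL⁻¹ ascorbic acid. MTT added for 4 h at 37 °C, formazan dissolved in DMSO, absorbance read at 570 nm versus untreated cells.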
# Calvarial osteoblast [3] = experiment: Induction of osteogenesis in BALB/c mouse calvarial osteoblast cells using PNPP as substrate assessed as increase in ALP activity at 0.1 to 10 nM measured after 48 hrs by spectrophotometry; format: functional, cell-based; details: Calvaria, dose 0.1-10 nM
# Outline: (§2)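 Neonatal BALB/c calvarial osteoblasts, 2 × 10³ cells per well, adhered 24 h, then exposed to compounds (1 pM to 1 μM range) in osteoblast differentiation medium for 48 h. Cells frozen overnight at −80 or −20 °C, thawed at 37 °C to expose ectoenzyme; p-nitrophenyl phosphate added and ALP activity read at 405 nm. Untreated cells as control.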
# [4] = Induction of osteogenesis in BALB/c mouse MSC cells assessed as increase in mineral nodule formation at 0.1 nM treated for 21 days with compound refreshment for every 48 hrs by Alizarin red S staining based analysis relative to control; format: functional; details: time 21 day
# Outline: (§3)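 Bone marrow cells were flushed from the long bones of 6–8-week-old BALB/c mice and seeded at 2 × 10⁶ per well. Medium: 10% FBS, 100 nM dexamethasone, 50 μg mL⁻¹ ascorbic acid and 10 mM β-glycerophosphate. Compound and medium were renewed every 48 h for 21 days. Cells were fixed in 4% paraformaldehyde and stained with Alizarin red (pH 4.2). Stain was eluted with 10% cetylpyridinium chloride for 1 h and read at 595 nm versus control.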
# Calvarial osteoblast [5] = experiment: Induction of osteogenesis in BALB/c mouse calvarial osteoblast cells using PNPP as substrate assessed as increase in ALP activity at 0.001 to 1000 nM measured after 48 hrs by spectrophotometry; format: functional, cell-based; details: Calvaria, dose 0.001-1000 nM; outline: as §2
# Mus musculus [6] = experiment: Induction of osteogenesis in BALB/c mouse model of drill hole defect at femur mid-diaphysis assessed as increase in bone volume/tissue volume fraction at 5 to 10 mg/kg, po for 12 days by micro-CT analysis; format: functional, organism-based; details: dose 5-10 mg/kg, time 12.0 day
# Outline: (§4)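 Female BALB/c mice, 8–9 weeks, given a drill-hole defect at femur mid-diaphysis under intraperitoneal ketamine (45 mg kg⁻¹)/xylazine (5 mg kg⁻¹); ten per group. Oral dosing at 1, 5 or 10 mg kg⁻¹ began the day after injury for 12 days; PTH 20 μg kg⁻¹ per day as reference. Defect region scanned by μCT for BV/TV, Tb.Th and Tb.N.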
# Calvarial osteoblast [7] = experiment: Induction of osteogenesis in BALB/c mouse calvarial osteoblast cells assessed as increase in phosphorylated SMAD1 level at 1 to 100 pM incubated for 48 hrs by Western blot analysis; format: functional, cell-based; details: Calvaria, dose 1-100 pM
# Outline: (§5)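 Calvarial osteoblasts seeded at 10⁶ per well, treated after 24 h at 1 pM and 100 pM for 48 h. Lysed with protease and phosphatase inhibitors, protein by BCA; 30 μg resolved by SDS-PAGE, PVDF transfer, 5% BSA block. Primary antibodies to BMP2, SMAD1, phospho-SMAD1, RUNX2, type I col (1:1000) overnight at 4 °C; β-actin loading control; HRP chemiluminescence and densitometry.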
# [8] = Induction of osteogenesis in BALB/c mouse MSC cells assessed as increase in mineral nodule formation at 0.001 nM treated for 21 days with compound refreshment for every 48 hrs by Alizarin red S staining based analysis relative to control; format: functional; details: time 21 day; outline: as §3
# Calvarial osteoblast [9] = experiment: Induction of osteogenesis in BALB/c mouse calvarial osteoblast cells assessed as increase in type-1 col mRNA level at 1 to 100 pM by qPCR analysis; format: functional, cell-based; details: Calvaria, dose 1-100 pM
# Outline: (§6)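 BALB/c calvarial osteoblasts treated at 1 pM and 100 pM; RNA isolated, cDNA synthesized and RUNX2 and type 1 col transcripts measured by PCR.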
# [10] = Half life in BALB/c mouse at 5 mg/kg, po measured for 0.83 to 24 hrs by LC-MS/MS analysis; format: ADME, organism-based; details: in vivo, time 0.83-24 hrs
# [11] = Stability in BALB/c mouse plasma assessed as compound remaining measured upto 6 hrs by RP-UHPLC analysis; format: ADME, cell-free; details: read-out: Stability
# Calvarial osteoblast [12] = experiment: Induction of cell proliferation of BALB/c mouse calvarial osteoblast cells at 0.001 nM incubated for 48 hrs by MTT assay relative to control; format: functional, Calvaria; outline: as §1
# Mus musculus [13] = experiment: Induction of osteogenesis in BALB/c mouse model of drill hole defect at femur mid-diaphysis assessed as increase in fracture healing at 1 to 10 mg/kg, po for 12 days by micro-CT analysis; format: functional, organism-based; details: dose 1-10 mg/kg, time 12.0 day; outline: as §4
# Calvarial osteoblast [14] = experiment: Induction of osteogenesis in BALB/c mouse calvarial osteoblast cells assessed as increase in RUNX mRNA level at 1 to 100 pM by qPCR analysis; format: functional, cell-based; details: Calvaria, dose 1-100 pM; outline: as §6
# [15] = Clearance in BALB/c mouse at 5 mg/kg, po measured for 0.83 to 24 hrs by LC-MS/MS analysis; format: ADME, organism-based; details: in vivo, time 0.83-24 hrs
# Mus musculus [16] = experiment: Induction of osteogenesis in BALB/c mouse model of drill hole defect at femur mid-diaphysis assessed as increase in trabecular thickness at 5 to 10 mg/kg, po for 12 days by micro-CT analysis; format: functional, organism-based; details: dose 5-10 mg/kg, time 12.0 day; outline: as §4
# Mus musculus [17] = experiment: Induction of osteogenesis in BALB/c mouse model of drill hole defect at femur mid-diaphysis assessed as increase in RUNX2 mRNA level at 5 to 10 mg/kg, po for 12 days by qPCR analysis; format: functional, organism-based; details: dose 5-10 mg/kg, time 12.0 day
# [18] = Volume of distribution in BALB/c mouse at 5 mg/kg, po measured for 0.83 to 24 hrs by LC-MS/MS analysis; format: ADME, organism-based; details: in vivo, time 0.83-24 hrs
# Mus musculus [19] = experiment: Induction of osteogenesis in BALB/c mouse model of drill hole defect at femur mid-diaphysis assessed as increase in callus formation at 1 to 10 mg/kg, po for 12 days by micro-CT analysis; format: functional, organism-based; details: dose 1-10 mg/kg, time 12.0 day; outline: as §4
# Calvarial osteoblast [20] = experiment: Induction of osteogenesis in BALB/c mouse calvarial osteoblast cells assessed as increase in BMP2 level at 1 to 100 pM incubated for 48 hrs by Western blot analysis; format: functional, cell-based; details: Calvaria, dose 1-100 pM; outline: as §5
# [21] = Stability in SIF assessed as compound remaining measured upto 6 hrs by RP-UHPLC analysis; format: ADME; details: simulated intestinal fluid (SIF), read-out: Stability
# Calvarial osteoblast [22] = experiment: Induction of osteogenesis in BALB/c mouse calvarial osteoblast cells assessed as increase in type-1 col level at 1 to 100 pM incubated for 48 hrs by Western blot analysis; format: functional, cell-based; details: Calvaria, dose 1-100 pM; outline: as §5
# Mus musculus [23] = experiment: Induction of osteogenesis in BALB/c mouse model of drill hole defect at femur mid-diaphysis assessed as increase in calcein binding at fracture site at 5 mg/kg, po for 12 days by confocal microscopy; format: functional, organism-based; details: time 12.0 day
# Outline: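 Femur drill-hole model in female BALB/c mice, oral dosing 1–10 mg kg⁻¹ for 12 days from the day after injury. Calcein 20 mg kg⁻¹ in saline given i.p. 24 h before autopsy; undecalcified drill-hole region embedded in acrylic, 50 μm sections cut, and calcein intensity at the fracture site quantified.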
# [24] = MRT in BALB/c mouse at 5 mg/kg, po measured for 0.83 to 24 hrs by LC-MS/MS analysis; format: ADME, organism-based; details: in vivo, time 0.83-24 hrs
# [25] = Stability in SPF assessed as compound remaining measured upto 6 hrs by RP-UHPLC analysis; format: physicochemical; details: read-out: Stability
# Mus musculus [26] = experiment: Induction of osteogenesis in BALB/c mouse model of drill hole defect at femur mid-diaphysis assessed as increase in trabecular number at 5 mg/kg, po for 12 days by micro-CT analysis; format: functional, organism-based; details: time 12.0 day; outline: as §4
# [27] = Tmax in BALB/c mouse at 5 mg/kg, po measured for 0.83 to 24 hrs by LC-MS/MS analysis; format: ADME, organism-based; details: in vivo, time 0.83-24 hrs
# Calvarial osteoblast [28] = experiment: Induction of osteogenesis in BALB/c mouse calvarial osteoblast cells assessed as increase in SMAD1 level at 1 to 100 pM incubated for 48 hrs by Western blot analysis; format: functional, cell-based; details: Calvaria, dose 1-100 pM; outline: as §5
# [29] = Stability in SGF assessed as compound remaining measured upto 6 hrs by RP-UHPLC analysis; format: ADME; details: simulated gastric fluid (SGF), read-out: Stability
# Calvarial osteoblast [30] = experiment: Induction of cell proliferation of BALB/c mouse calvarial osteoblast cells at 10 nM incubated for 48 hrs by MTT assay relative to control
# Mus musculus [31] = experiment: Induction of osteogenesis in BALB/c mouse model of drill hole defect at femur mid-diaphysis assessed as increase in BMP2 mRNA level at 5 to 10 mg/kg, po for 12 days by qPCR analysis; format: functional, organism-based; details: dose 5-10 mg/kg, time 12.0 day
# [32] = Cmax in BALB/c mouse at 5 mg/kg, po measured for 0.83 to 24 hrs by LC-MS/MS analysis; format: ADME, organism-based; set-up: time 0.83-24 hrs, dose 5 mg/kg, route po; details: in vivo
# Mus musculus [33] = experiment: Induction of osteogenesis in BALB/c mouse model of drill hole defect at femur mid-diaphysis assessed as increase in type-1 col mRNA level at 5 to 10 mg/kg, po for 12 days by qPCR analysis; format: functional, organism-based; details: dose 5-10 mg/kg, time 12.0 day
# Calvarial osteoblast [34] = experiment: Induction of osteogenesis in BALB/c mouse calvarial osteoblast cells assessed as increase in RUNX2 level at 1 to 100 pM incubated for 48 hrs by Western blot analysis; format: functional, cell-based; details: Calvaria, dose 1-100 pM; outline: as §5
# [35] = AUC (0 to infinity) in BALB/c mouse at 5 mg/kg, po measured for 0.83 to 24 hrs by LC-MS/MS analysis; format: ADME, organism-based; set-up: time upper 24 hrs, dose 5 mg/kg, time lower 0.83 hrs, route po; details: in vivo
# Mus musculus [36] = experiment: Induction of osteogenesis in BALB/c mouse model of drill hole defect at femur mid-diaphysis assessed as increase in extracellular matrix deposition at 1 to 10 mg/kg, po for 12 days by H and E staining based analysis; format: functional, organism-based; details: dose 1-10 mg/kg, time 12.0 day
# Outline: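 Drill-hole femur defect, female BALB/c mice, oral dosing 1–10 mg kg⁻¹ for 12 days. Injury-site tissue fixed 48 h in 4% paraformaldehyde, 48 h in 70% isopropanol, decalcified, paraffin-embedded; 5 μm transverse sections stained with H&E and imaged by bright-field microscopy.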
smiles,measurement,setting,value
COc1cc(OC)c(-c2cc(-c3ccc(Br)cc3)nc(N)n2)cc1OC,Activity,Calvarial osteoblast [1],Non-Toxic
same,Activity,Calvarial osteoblast [2],~30%
same,Activity,Calvarial osteoblast [3],Active
same,Activity,[4],~23%
CCCCCC(=O)Nc1nc(-c2ccc(Br)cc2)c(Br)c(-c2cc(OC)c(OC)cc2OC)n1,Activity,Calvarial osteoblast [5],Active
same,Activity,Mus musculus [6],Active
same,Activity,Calvarial osteoblast [1],Non-Toxic
same,Activity,Calvarial osteoblast [7],Active
same,Activity,[8],~40%
same,Activity,Calvarial osteoblast [9],Active
same,half-life,[10],747 min
same,remaining at 6 h,[11],> 85%
same,Activity,Calvarial osteoblast [12],~32%
same,Activity,Mus musculus [13],Active
same,Activity,Calvarial osteoblast [14],Active
same,CL,[15],117.84 L/h/kg
same,Activity,Mus musculus [16],Active
same,Activity,Mus musculus [17],Active
same,Vd,[18],2113.99 L/kg
same,Activity,Mus musculus [19],Active
same,Activity,Calvarial osteoblast [20],Active
same,Activity,Calvarial osteoblast [2],~31%
same,remaining at 6 h,[21],> 50%
same,Activity,Calvarial osteoblast [22],Active
same,Activity,Mus musculus [23],Active
same,MRT,[24],18.1 h
same,remaining at 6 h,[25],> 85%
same,Activity,Mus musculus [26],Active
same,Tmax,[27],49.8 min
same,Activity,[4],~39%
same,Activity,Calvarial osteoblast [28],Active
same,remaining at 6 h,[29],> 50%
same,Activity,Calvarial osteoblast [30],~23%
same,Activity,Mus musculus [31],Active
same,Cmax,[32],0.83 ng/mL
same,Activity,Mus musculus [33],Active
same,Activity,Calvarial osteoblast [34],Active
same,AUC,[35],6.18006 ng·h/mL
same,Activity,Mus musculus [36],Active
COc1cc(OC)c(-c2cc(-c3ccc(Cl)cc3)nc(N)n2)cc1OC,Activity,Calvarial osteoblast [1],Non-Toxic
same,Activity,Calvarial osteoblast [3],Active
